According to PubChem BioAssay AID488843 (Broad Institute, 2010):
Activity calls are given as the source filed them.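 How the source made its calls: active means compound whose fitted half-maximal VEGF mRNA rise lies within ten times its top tested dose; inconclusive means flat response of 30 to 70% or a poor curve fit; inactive means the rest, including reverse-direction effects.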

Assays:
[1] = system: U2OS VEGF mRNA induction, RT-PCR; test: VEGF mRNA induction via HIF pathway, dose response, cell-based, U2OS, RT-PCR, dry powder (AID 488843)
Method in brief: (§1)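 Material: U2OS human osteosarcoma cells, endogenous VEGF-A mRNA expression; Medium: DMEM without phenol red plus 10% FBS; Compound: dose-response series of compounds, pinned in duplicate; Times: 24 h pre-growth, 24 h treatment, 37 °C; Signal: multiplex TaqMan RT-qPCR, VEGF-A FAM, beta-actin VIC; Benchmarks: DMSO wells as negative reference.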

[2] = as above; settings: U2OS VEGF mRNA induction, RT-PCR; at 38 µM (top of the series)
Method in brief: as §1

SMILES | AC50 [1] [µM] | activation (VEGF mRNA increase) [2]
O=C(NCCN1CCOCC1)c1cc(-c2ccccc2)on1 | 19.6 | 
CN(C)CCNC(=O)c1cc(-c2ccccc2)on1 |  | 4% (inactive)
c1ccc(-c2csc(Nc3nc(-c4ccccn4)nnc3-c3ccccc3)n2)cc1 | 2.69 | 
c1ccc(-c2nnc(-c3ccccn3)nc2NCCN2CCOCC2)cc1 | 8.52 | 
c1ccc(-c2nnc(-c3ccccn3)nc2Nc2cnc3ccccc3n2)cc1 | 4.81 | 
c1ccc(-c2cnc(Nc3nc(-c4ccccn4)nnc3-c3ccccc3)s2)cc1 | 4.96 | 
O=C(NCC1CCCCC1)c1cc(-c2ccccc2)on1 |  | -2.06% (inactive)
c1ccc(-c2nnc(-c3ccccn3)nc2NCCCN2CCOCC2)cc1 | 9.7 | 
O=C(Nc1nnc(-c2ccccc2)s1)c1cc(-c2ccccc2)on1 |  | 3.52% (inactive)
O=C(c1cc(-c2ccccc2)on1)N1CCN(c2ccncc2)CC1 |  | 34.7% (inactive)
O=C(Nc1ccc2ccccc2n1)c1cc(-c2ccccc2)on1 | 7.99 | 
Cc1ccccc1CNc1nc(-c2ccccn2)nnc1-c1ccccc1 | 5.64 | 
c1ccc(-c2nnc(-c3ccccn3)nc2N2CCN(c3ccncc3)CC2)cc1 | 7.31 | 
O=C(NCC1CC1)c1cc(-c2ccccc2)on1 | 14.4 | 
c1ccc(-c2nnc(-c3ccccn3)nc2N2CCC(N3CCOCC3)CC2)cc1 | 8.46 | 
Cc1cccc(NC(=O)c2cc(-c3ccccc3)on2)n1 |  | -4.09% (inactive)
Cc1cccc(CNc2nc(-c3ccccn3)nnc2-c2ccccc2)c1 | 3.83 | 
O=C(NCCN1CCCCC1)c1cc(-c2ccccc2)on1 |  | 14.3% (inactive)
CCCCNC(=O)c1cc(-c2ccccc2)on1 | 12.4 | 
O=C(NCc1ccccc1)c1cc(-c2ccccc2)on1 |  | 12.2% (inactive)

SMILES | AC50 [1] [µM] | activation (VEGF mRNA increase) [2]
O=C(NCCCN1CCOCC1)c1cc(-c2ccccc2)on1 | 30.7 | 
O=C(NCCCO)c1cc(-c2ccccc2)on1 | 22.3 | 
Cc1ccc(CNc2nc(-c3ccccn3)nnc2-c2ccccc2)cc1 | 3.46 | 
O=C(c1cc(-c2ccccc2)on1)N1CCC(N2CCOCC2)CC1 |  | 13% (inactive)
c1ccc(-c2nnc(-c3ccccn3)nc2NCC2CCCCC2)cc1 | 3.04 | 
O=C(c1cc(-c2ccccc2)on1)N1CCc2cccnc21 |  | 5.19% (inactive)
Cn1c(NC(=O)c2cc(-c3ccccc3)on2)nc2ccccc21 |  | 2.87% (inactive)
CC(C)(C)CCNC(=O)c1cc(-c2ccccc2)on1 |  | 13.5% (inactive)
O=C(c1cc(-c2ccccc2)on1)N1CCC(CO)CC1 |  | 14.4% (inactive)
O=C(NCCCn1ccnc1)c1cc(-c2ccccc2)on1 | 16 | 
CN(C)c1nc(-c2ccccn2)nnc1-c1ccccc1 | 6.38 | 
OCC1CCN(c2nc(-c3ccccn3)nnc2-c2ccccc2)CC1 | 11.1 | 
c1ccc(CNc2nc(-c3ccccn3)nnc2-c2ccccc2)cc1 | 7.55 | 
O=C(c1cc(-c2ccccc2)on1)N1CCC(N2CCCC2)CC1 |  | 9.95% (inactive)
Cc1ccc(CNC(=O)c2cc(-c3ccccc3)on2)cc1 |  | -3.43% (inactive)
C=CCNc1nc(-c2ccccn2)nnc1-c1ccccc1 | 7 | 
O=C(Nc1cn2ccccc2n1)c1cc(-c2ccccc2)on1 |  | 20.3% (inactive)
O=C(Nc1ncc2ccccc2n1)c1cc(-c2ccccc2)on1 |  | 17.1% (inactive)
c1ccc(-c2nnc(-c3ccccn3)nc2Nc2nc3ccccc3s2)cc1 | 1.71 | 
CC(C)(C)CCNc1nc(-c2ccccn2)nnc1-c1ccccc1 | 3.58 | 

SMILES | AC50 [1] [µM] | activation (VEGF mRNA increase) [2]
OCCCNc1nc(-c2ccccn2)nnc1-c1ccccc1 | 10.7 | 
O=C(Nc1nc(-c2ccccc2)cs1)c1cc(-c2ccccc2)on1 |  | 3.91% (inactive)
Cc1cccc(Nc2nc(-c3ccccn3)nnc2-c2ccccc2)n1 | 12.9 | 
O=C(NCCCCO)c1cc(-c2ccccc2)on1 | 8.59 | 
Cn1c(-c2ccccc2)cnc1NC(=O)c1cc(-c2ccccc2)on1 |  | -1.36% (inactive)
Cc1ccc(Nc2nc(-c3ccccn3)nnc2-c2ccccc2)cn1 | 8.83 | 
O=C(Nc1cnc2ccccc2c1)c1cc(-c2ccccc2)on1 |  | 3.98% (inactive)
CN1CCN(C(=O)c2cc(-c3ccccc3)on2)CC1 |  | -1.09% (inactive)
c1ccc(-c2nnc(Nc3nc(-c4ccccn4)nnc3-c3ccccc3)s2)cc1 | 2.81 | 
Cc1ccccc1CNC(=O)c1cc(-c2ccccc2)on1 |  | 22.6% (inactive)
Cc1cccc(CNC(=O)c2cc(-c3ccccc3)on2)c1 |  | 11.8% (inactive)
O=C(NC1Cc2ccccc2C1)c1cc(-c2ccccc2)on1 |  | -0.187% (inactive)
O=C(Nc1nc2ccccc2s1)c1cc(-c2ccccc2)on1 |  | 4.08% (inactive)
Cc1ccc(NC(=O)c2cc(-c3ccccc3)on2)cn1 | 38 | 
O=C(Nc1ncc(-c2ccccc2)o1)c1cc(-c2ccccc2)on1 |  | 1.3% (inactive)
O=C(NC1CCc2ccccc2C1)c1cc(-c2ccccc2)on1 (centres undefined) |  | 14.2% (inactive)
c1ccc(-c2nnc(-c3ccccn3)nc2NCC2CC2)cc1 | 8.4 | 
CN1CCN(c2nc(-c3ccccn3)nnc2-c2ccccc2)CC1 | 8.76 | 
Cn1c(-c2ccccc2)cnc1Nc1nc(-c2ccccn2)nnc1-c1ccccc1 | 5.34 | 
